Measured values taken from PMC9534497 (Science Advances, 2022).

Columns and labels:
[1] = Stability of ATP binding of DnaA at 4°, 30° or 42°C, filter retention assay; parameters: species or system E. coli; settings: 4° and 30°C, with reduced affinity
Summary of the method: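 Purified DnaA (1.9 μM) was loaded with 1 μM [α-32P]ATP in PP-60 buffer for 15 min at 4°C, then held at 4°, 30° or 42°C. Aliquots were withdrawn at timed intervals. Bound nucleotide was measured by retention on nitrocellulose filters and scintillation counting.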

E. coli EH3827 = test: In vivo replication assay, poriC transformation of ∆dnaA cells; type: cell-based; settings: 0.1 or 0.2% arabinose, versus DnaA WT
E. coli MG1655 = test: Growth of wild-type host on overexpression of DnaA; type: cell-based; settings: 30°C, WT host
E. coli CM742 (dnaA46ts) = test: Flow cytometry, total DNA content per cell; type: cell-based; settings: 30°C, 0.2% arabinose, rifampicin and cephalexin 2.5 hours
Summary of the method: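 Host is dnaA46ts E. coli transformed with pBAD-derived plasmids carrying wild-type or mutant dnaA under an arabinose promoter. Overnight LB cultures with antibiotics were diluted to OD600 ~0.005 and grown 45 min. Each culture was split: one half got 0.2% arabinose, the other 0.2% glucose. At 30°C to OD600 0.15, then rifampicin (150 μg/ml) plus cephalexin (10 μg/ml) for 2.5 h; DNA content measured by flow cytometry.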

[2] = test system: E. coli CM742 (dnaA46ts) carrying pRD (seqA); test: Growth of dnaA46ts cells with SeqA-expressing plasmid pRD; type: cell-based; settings: 30°C, IPTG 50 μM (SeqA expressed), no arabinose, 0.2% arabinose or 0.2% glucose
Summary of the method: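 Cells carrying the IPTG-inducible seqA plasmid were made competent on LB-agar with tetracycline and 50 μM IPTG. They were transformed with pBAD-based dnaA plasmids and selected at 30°C on tetracycline (12.5 μg/ml) plus ampicillin (100 μg/ml). Single colonies were grown in LB to OD600 ~0.1. Equal OD units were replica-plated with no sugar, 0.2% arabinose or 0.2% glucose.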

[3] = test system: E. coli EH3287 (∆dnaA/pgsA^+); test: Subcellular fractionation and immunoblotting of DnaA; type: cell-based; settings: 0.2% arabinose for 90 min
Summary of the method: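 ΔdnaA/pgsA+ cells carrying arabinose-inducible dnaA alleles were grown to OD600 ~0.1, then induced with 0.2% arabinose for 90 min. Lysis used lysozyme (300 μg/ml) plus three freeze-thaw cycles. Cytosol and membranes were separated at 44,000 rpm for 30 min. Membranes were solubilized in octyl-thio-glucoside or CHAPS, recentrifuged and dialysed overnight. Protein levels are relative to wild type, averaged over three biological replicates.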

[4] = DTSSP cross-linking for higher-oligomer forms of DnaA; type: biochemical, E. coli; settings: ATP form treated with DTSSP
[5] = ThermoFluor assay, melting point of DnaA proteins; type: physicochemical, E. coli; settings: protein 5 μM with ATP 5 mM (Fig. 2)

B1: DnaA(D118Q): DnaA mutant, Asp^118 in the linker domain substituted with Gln (protein)
chain: MSLSLWQQCLARLQDELPATEFSMWIRPLQAELSDNTLALYAPNRFVLDWVRDKYLNNINGLLTSFCGADAPQLRFEVGTKPVTQTPQAAVTSNVAAPAQVAQTQPQRAAPSTRSGWQNVPAPAEPTYRSNVNVKHTFDNFVEGKSNQLARAAARQVADNPGGAYNPLFLYGGTGLGKTHLLHAVGNGIMARKPNAKVVYMHSERFVQDMVKALQNNAIEEFKRYYRSVDALLIDDIQFFANKERSQEEFFHTFNALLEGNQQIILTSDRYPKEINGVEDRLKSRFGWGLTVAIEPPELETRVAILMKKADENDIRLPGEVAFFIAKRLRSNVRELEGALNRVIANANFTGRAITIDFVREALRDLLALQEKLVTIDNIQKTVAEYYKIKVADLLSKRRSRSVARPRQMAMALAKELTNHSLPEIGDAFGGRDHTTVLHACRKIEQLREESHDIKEDFSNLIRTLSS
modifications: left off: His10, N-terminal, state not stated
For B1, the “retention of bound ATP” value [1] was “maintained its ATP form”, the “reduction in the number of transformants” value (E. coli EH3827) was “at least 50 fold” and the “growth of the host on induced expression” value (E. coli MG1655) was “no growth defect”. The “overreplication / DNA content per cell upon induction of DnaA” value (E. coli CM742 (dnaA46ts)) was “more extensive”, the “growth on LB-agar plates” value [2] was “showed growth at 30 °C” and the “DnaA in OTG-solubilized membrane fraction (immunoblotting)” value [3] was “abundant accumulation in the membrane”. The “formation of higher-order oligomer assemblies” value [4] was “higher-order oligomer assemblies were not formed” and the melting point [5] was 49 °C.
